Measurements taken from publication PMC5609126 (ACS Chemical Neuroscience, 2017).

Legend:
[1] = test system: P-gp; experiment: PET imaging in Mdr1a/b; format: in vivo, mice; conditions: for brain-to-blood AUC ratios: PET image-derived brain and blood curves
How it was run: (§1)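 Male FVB-background wild-type, Mdr1a/b(−/−) and Bcrp1(−/−) mice (28.3–39.7 g) were isoflurane-anaesthetised with jugular cannulas. They got 3.6–3.8 MBq radiotracer and 60 min dynamic PET in groups of 4–6, mostly on HRRT. One tracer's Mdr1a/b(−/−) vs WT study used nanoPET/CT and PET/MR. Ellipsoid ROIs gave brain TACs (SUV) and left-ventricle blood curves. Brain-to-blood AUC ratios were calculated from the AUCs.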

[2] = Metabolite analysis in plasma and brain tissue after tracer injection; format: in vivo; conditions: Wistar rats, mean ± SD; for parent tracer, brain: brain tissue
How it was run: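 Male Wistar rats (230–291 g) got radiotracer (28 ± 4 or 43 ± 24 MBq, depending on tracer) by tail vein under isoflurane and stayed conscious until sacrifice at 5, 15 or 60 min (n = 3). Heparinised plasma was run on a tC18 cartridge: the water wash was the polar metabolite fraction and the methanol eluate the nonpolar parent fraction, analysed by HPLC. Half-brains were homogenised in cold H2O/MeCN (1:1), centrifuged, and supernatants run on HPLC.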

[3] = Biodistribution in selected organs; format: in vivo; conditions: Wistar rats, 5, 15, 60 min after injection
How it was run: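 Male Wistar rats (218–244 g) got 50 ± 2 MBq radiotracer i.v. by tail vein under isoflurane (2% in O2). They stayed conscious until sacrifice, except the 5 min group. Rats were killed under isoflurane at 5, 15 or 60 min (n = 3). Heart-puncture blood, heart, lungs, liver, kidneys, bone, cerebral cortex, cerebellum and remaining brain were weighed and gamma-counted. Results were expressed as %ID/g.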

[4] = test system: P-gp; experiment: P-gp blocking study with tariquidar, PET whole brain uptake; format: in vivo; conditions: Wistar rats; for increase in brain uptake after tariquidar vs baseline scans: tariquidar 15 mg/kg i.v. 30 min before tracer, PET whole brain
[5] = test system: BCRP; experiment: PET imaging in Bcrp1; format: in vivo; conditions: Bcrp1(-/-) mice, PET image-derived brain and blood curves
How it was run: as §1

[6] = PET imaging in wild-type; format: in vivo; conditions: WT mice, PET image-derived brain and blood curves
How it was run: as §1

Row | SMILES | brain-to-blood AUC ratios ([1]; Mdr1a/b(-/-) mice) | higher brain uptake in Mdr1a/b(-/-) mice compared with wild-type mice ([1]; during the first 10 min, PET whole brain) [fold] | parent tracer, brain ([2]; 15 min after injection) | parent tracer, plasma ([2]; 15 min after injection) | parent tracer, plasma ([2]; 60 min after injection) | bone uptake (defluorination) [3] | brain uptake [3] | time of highest brain uptake ([4]; PET whole brain time-activity curve, tariquidar blocking study) [min] | increase in brain uptake after tariquidar vs baseline scans [4] [fold] | brain-to-blood AUC ratios [5] | brain-to-blood AUC ratios [6] | SUV plateau of brain uptake ([1]; Mdr1a/b(-/-) mice, at the end of the scan (60 min)) | higher brain uptake in Mdr1a/b(-/-) mice than in wild-type mice ([1]; maximum level over 60 min scan, PET whole brain) [fold] | parent tracer, brain ([2]; 5 min after injection) | parent tracer, brain ([2]; 60 min after injection) | parent tracer, plasma ([2]; 5 min after injection)
1 | COc1ccc(CCN(CC[18F])CCC[C@](C#N)(c2ccc(OC)c(OC)c2)C(C)C)cc1OC [[^18F]1, (R)-5-((3,4-Dimethoxyphenethyl)(2-[^18F]fluoroethyl)amino)-2-(3,4-dimethoxyphenyl)-2-isopropylpentanenitrile] | 0.98 ± 0.07 | 1.4 | 14 ± 2 Percentage of total radioactivity | 19 ± 2 Percentage of total radioactivity | 3 ± 1 Percentage of total radioactivity | bone uptake was low and did not increase over time | low brain uptake | 5 | 3.6 | 0.88 ± 0.06 | 0.52 ± 0.05 |  |  |  |  | 
2 | COc1ccc([C@@](C#N)(CCCNCCc2ccc(OCC[18F])c(OC)c2)C(C)C)cc1OC [[^18F]2, (R)-2-(3,4-Dimethoxyphenyl)-5-((4-(2-[^18F]fluoroethoxy)-3-methoxyphenethyl)amino)-2-isopropylpentanenitrile] | 0.75 ± 0.14 |  | 17 ± 7 Percentage of total radioactivity | 8 ± 3 Percentage of total radioactivity | 4 ± 1 Percentage of total radioactivity | low bone uptake |  |  | 2.4 | 0.20 ± 0.02 | 0.18 ± 0.04 | about 0.9 SUV | ≤ 6.4 | 26 ± 6 Percentage of total radioactivity | 6 ± 1 Percentage of total radioactivity | 20 ± 3 Percentage of total radioactivity
